How the values were obtained:
Acinetobacter baumannii [1] = experiment: Potentiation of colistin-induced antibiotic activity against Acinetobacter baumannii ATCC 17978 assessed as MIC fold reduction at 8 ug/ml after 18 hrs by microbroth dilution method; assay type: functional; details: dose 8 µg/ml
Summary of the method: (§1)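 Adjuvant held at a fixed 8 μg/mL while the antibiotic was 2-fold serially diluted in Mueller-Hinton broth (MHB), per CLSI microbroth dilution. Overnight cultures were adjusted in saline to 0.5 McFarland, then diluted 1:50 in MHB to about 5 × 10^5 CFU/mL final, and incubated 18 h at 37 °C. MIC was the lowest concentration with no visible turbidity, confirmed at 590 nm. Fold potentiation = MIC alone / MIC with adjuvant.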

Pseudomonas aeruginosa [2] = experiment: Potentiation of novobiocin-induced antibiotic activity against Pseudomonas aeruginosa PAO1 assessed as MIC fold reduction at 8 ug/ml after 18 hrs by microbroth dilution method; assay type: functional; details: dose 8 µg/ml
Pseudomonas aeruginosa [3] = experiment: Potentiation of aztreonam-induced antibiotic activity against Pseudomonas aeruginosa PAO1 assessed as MIC fold reduction at 8 ug/ml after 18 hrs by microbroth dilution method; assay type: functional; details: dose 8 µg/ml
Summary of the method: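 Initial screen in MHB using a fixed 8 μg mL−1 of adjuvant combined with each antibiotic under 2-fold dilution. Broth microdilution used about 5 × 10^5 CFU/mL at 37 °C for 18 h, with visible turbidity read and confirmed at 590 nm. Fold-potentiation = antibiotic MIC alone ÷ antibiotic MIC with adjuvant.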

Acinetobacter baumannii [4] = experiment: Antibacterial activity against Acinetobacter baumannii AB92247 assessed as potentiation of cefiderocol antibacterial activity by measuring FIC after 18 hrs by microbroth dilution method; assay type: functional
Summary of the method: (§2)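 Checkerboard in Mueller-Hinton broth: cefiderocol 2-fold diluted on one axis, adjuvant 2-fold on the other. Overnight cultures were adjusted to 0.5 McFarland in saline, diluted 1:50 in MHB, and inoculated at about 5 × 10^5 CFU/mL. Incubation was 18 h at 37 °C. Turbidity was read visually and confirmed at 590 nm. FIC index = FIC of antibiotic + FIC of adjuvant; ≤0.5 synergy, >4 antagonism.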

Pseudomonas aeruginosa [5] = experiment: Potentiation of cotrimoxazole-induced antibiotic activity against Pseudomonas aeruginosa PAO1 assessed as MIC fold reduction at 8 ug/ml after 18 hrs by microbroth dilution method; assay type: functional; details: dose 8 µg/ml; summary of the method: as §1
Pseudomonas aeruginosa [6] = experiment: Antibacterial activity against MDR clinical isolate Pseudomonas aeruginosa PA100036 assessed as potentiation of cefiderocol antibacterial activity by measuring FIC index after 18 hrs by microbroth dilution method; assay type: functional
Summary of the method: (§3)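 Checkerboard in MHB (iron-replete, not iron-depleted CAMHB). Cefiderocol was 2-fold serially diluted along one axis and the adjuvant along the other. Inoculum was 0.5 McFarland diluted 1:50, about 5 × 10^5 CFU/mL final. Incubation was 18 h at 37 °C, with turbidity read visually and confirmed at 590 nm. FIC was the MIC in combination over the MIC alone for each agent, and the FIC index was their sum. Cut-offs were ≤0.5 synergy, >0.5–4 additive, >4 antagonism.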

Klebsiella pneumoniae [7] = experiment: Antibacterial activity against Klebsiella pneumoniae KP116381 assessed as reduction in bacterial growth after 18 hrs in presence of cefiderocol by microbroth dilution method; assay type: functional
Summary of the method: (§4)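 Checkerboard in MHB. Cefiderocol was 2-fold serially diluted along one axis and the adjuvant along the other. Inoculum was prepared from 0.5 McFarland saline suspensions diluted 1:50 in MHB, giving about 5 × 10^5 CFU/mL final. Plates ran 18 h at 37 °C, with turbidity confirmed at 590 nm. FIC = combination MIC ÷ MIC alone for each agent, and FIC index = sum of both. Interpretation: ≤0.5 synergy, >0.5–4 additive, >4 antagonism.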

Escherichia coli [8] = experiment: Antibacterial activity against Escherichia coli 94474 assessed as reduction in bacterial growth after 18 hrs by microbroth dilution method; assay type: functional
Summary of the method: (§5)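 CLSI microbroth dilution in MHB. Overnight cultures were adjusted to 0.5 McFarland in saline, diluted 1:50, and inoculated at about 5 × 10^5 CFU/mL. Agents were 2-fold serially diluted and incubated 18 h at 37 °C. MIC is the lowest concentration without visible turbidity, confirmed by absorbance at 590 nm. Medium with and without cells served as controls.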

Escherichia coli [9] = experiment: Potentiation of piperacilin-induced antibiotic activity against Escherichia coli ATCC 25922 assessed as MIC fold reduction at 8 ug/ml after 18 hrs by microbroth dilution method; assay type: functional; details: dose 8 µg/ml
Escherichia coli [10] = experiment: Potentiation of colistin-induced antibiotic activity against Escherichia coli ATCC 25922 assessed as MIC fold reduction at 8 ug/ml after 18 hrs by microbroth dilution method; assay type: functional; details: dose 8 µg/ml; summary of the method: as §1
Pseudomonas aeruginosa [11] = experiment: Potentiation of rifampicin-induced antibiotic activity against Pseudomonas aeruginosa PAO1 assessed as MIC fold reduction at 8 ug/ml after 18 hrs by microbroth dilution method; assay type: functional; details: dose 8 µg/ml
Enterobacter cloacae [12] = experiment: Antibacterial activity against Enterobacter cloacae 118564 assessed as reduction in bacterial growth after 18 hrs in presence of cefiderocol by microbroth dilution method; assay type: functional; summary of the method: as §2
Pseudomonas aeruginosa [13] = experiment: Antibacterial activity against MDR clinical isolate Pseudomonas aeruginosa PA109084 assessed as potentiation of cefiderocol antibacterial activity by measuring FIC index after 18 hrs by microbroth dilution method; assay type: functional; summary of the method: as §4
Acinetobacter baumannii [14] = experiment: Antibacterial activity against Acinetobacter baumannii AB031 assessed as potentiation of cefiderocol antibacterial activity by measuring FIC after 18 hrs by microbroth dilution method; assay type: functional; summary of the method: as §2
Pseudomonas aeruginosa [15] = experiment: Potentiation of moxifloxacin-induced antibiotic activity against Pseudomonas aeruginosa PAO1 assessed as reduction in microbial growth at 8 ug/ml after 18 hrs by microbroth dilution method relative to control; details: PAO1, 18 h, read-out: GI
Enterobacter cloacae [16] = experiment: Antibacterial activity against Enterobacter cloacae 117029 assessed as reduction in bacterial growth after 18 hrs by microbroth dilution method; assay type: functional; summary of the method: as §5
Escherichia coli [17] = experiment: Potentiation of linezolid-induced antibiotic activity against Escherichia coli ATCC 25922 assessed as MIC fold reduction at 8 ug/ml after 18 hrs by microbroth dilution method; assay type: functional; details: dose 8 µg/ml; summary of the method: as §1
Acinetobacter baumannii [18] = experiment: Potentiation of rifampicin-induced antibiotic activity against Acinetobacter baumannii ATCC 17978 assessed as MIC fold reduction at 8 ug/ml after 18 hrs by microbroth dilution method; assay type: functional; details: dose 8 µg/ml
Enterococcus faecalis = experiment: Antibacterial activity against Enterococcus faecalis ATCC 29212 assessed as reduction in bacterial growth after 18 hrs by microbroth dilution method; assay type: functional; summary of the method: as §5
Klebsiella pneumoniae [19] = experiment: Antibacterial activity against Klebsiella pneumoniae KP116381 assessed as potentiation of cefiderocol antibacterial activity by measuring FIC after 18 hrs by microbroth dilution method; assay type: functional; summary of the method: as §4
Pseudomonas aeruginosa [20] = experiment: Antibacterial activity against MDR clinical isolate Pseudomonas aeruginosa PA259 assessed as reduction in bacterial growth after 18 hrs in presence of cefiderocol by microbroth dilution method; assay type: functional; summary of the method: as §4
Pseudomonas aeruginosa [21] = experiment: Antibacterial activity against MDR clinical isolate Pseudomonas aeruginosa PA262 assessed as reduction in bacterial growth after 18 hrs in presence of cefiderocol by microbroth dilution method; assay type: functional; summary of the method: as §3
Klebsiella pneumoniae [22] = experiment: Antibacterial activity against Klebsiella pneumoniae KP113250 assessed as reduction in bacterial growth after 18 hrs in presence of cefiderocol by microbroth dilution method; assay type: functional; summary of the method: as §2
Klebsiella pneumoniae [23] = experiment: Antibacterial activity against Klebsiella pneumoniae KP113250 assessed as potentiation of cefiderocol antibacterial activity by measuring FIC after 18 hrs by microbroth dilution method; assay type: functional; summary of the method: as §2
Escherichia coli [24] = experiment: Potentiation of novobiocin-induced antibiotic activity against Escherichia coli ATCC 25922 assessed as MIC fold reduction at 8 ug/ml after 18 hrs by microbroth dilution method; assay type: functional; details: dose 8 µg/ml

SMILES: NC[C@H]1O[C@H](O[C@H]2[C@H](OCCCCc3cn(-c4ccc(NC(=O)c5cc(Cl)ccc5O)cc4)nn3)[C@@H](O[C@H]3O[C@H](CO)[C@@H](O)[C@H](N)[C@H]3O)[C@H](N)C[C@@H]2N)[C@H](N)C[C@@H]1O
- fold change (FC) (Acinetobacter baumannii [1]): 4
- fold change (FC) (Pseudomonas aeruginosa [2]): 4
- fold change (FC) (Pseudomonas aeruginosa [3]): 4
- FIC (Acinetobacter baumannii [4]): 0.5
- fold change (FC) (Pseudomonas aeruginosa [5]): 4
- FIC (Pseudomonas aeruginosa [6]): 1
- MIC (Klebsiella pneumoniae [7]): 0.25 µg/mL
- MIC (Escherichia coli [8]): > 128 µg/mL
- fold change (FC) (Escherichia coli [9]): 4
- fold change (FC) (Escherichia coli [10]): 4
- fold change (FC) (Pseudomonas aeruginosa [11]): 4
- MIC (Enterobacter cloacae [12]): 0.25 µg/mL
- FIC (Pseudomonas aeruginosa [13]): 0.004
- FIC (Acinetobacter baumannii [14]): 0.5
- inhibition of growth at 8 µg/mL (Pseudomonas aeruginosa [15]): 100%
- MIC (Enterobacter cloacae [16]): > 128 µg/mL
- fold change (FC) (Escherichia coli [17]): 4
- fold change (FC) (Acinetobacter baumannii [18]): 4
- MIC (Enterococcus faecalis): > 128 µg/mL
- FIC (Klebsiella pneumoniae [19]): 0.5
- MIC (Pseudomonas aeruginosa [20]): 4 µg/mL
- MIC (Pseudomonas aeruginosa [21]): 1 µg/mL
- MIC (Klebsiella pneumoniae [22]): 4 µg/mL
- FIC (Klebsiella pneumoniae [23]): 0.25
- fold change (FC) (Escherichia coli [24]): 4

From ChEMBL document CHEMBL5136969, “A niclosamide-tobramycin hybrid adjuvant potentiates cefiderocol against P. aeruginosa” (2021)
